Results reported in ChEMBL document CHEMBL4138069, “Design, synthesis, molecular-docking and antimycobacterial evaluation of some novel 1,2,3-triazolyl xanthenones” (Medchemcomm, 2017).
Values after ≈ are worked out from the molar mass of the structure shown.

Experiments:
[1] = Cytotoxicity in HEK cells assessed as inhibition of cell growth at 50 ug/ml incubated for 72 hrs by MTT assay; type: cell-based; conditions: human, read-out: GI
How it was run: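 HEK cells were exposed to compound at 50 μg mL–1 for 72 h. Viability was taken from cellular conversion of MTT to formazan, using a non-radioactive cell proliferation kit.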

[2] = test system: Bacillus cereus; assay: Antibacterial activity against Bacillus cereus MTCC 430 by agar dilution method; type: functional
How it was run: (§1)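 Minimum inhibitory concentration measured by agar dilution against three Gram-positive and three Gram-negative MTCC strains; read out as MIC.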

[3] = test system: Klebsiella aerogenes; assay: Antibacterial activity against Enterobacter aerogenes MTCC 111 by agar dilution method; type: functional; how it was run: as §1
[4] = test system: Pseudomonas aeruginosa; assay: Antibacterial activity against Pseudomonas aeruginosa MTCC 741 by agar dilution method; type: functional; how it was run: as §1
[5] = Lipophilicity, log P of the compound; type: physicochemical; conditions: octanol/water
How it was run: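 Value is a calculated log P (clog P), computed rather than measured experimentally.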

[6] = test system: Escherichia coli; assay: Antibacterial activity against Escherichia coli MTCC 1652 by agar dilution method; type: functional; how it was run: as §1
[7] = test system: Candida albicans; assay: Antifungal activity against Candida albicans MTCC 9062; type: functional
How it was run: (§2)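 Antifungal read-out was MIC in μg mL–1, with fluconazole as the reference drug.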

[8] = test system: Staphylococcus aureus; assay: Antibacterial activity against Staphylococcus aureus MTCC 96 by agar dilution method; type: functional; how it was run: as §1
[9] = test system: Bacillus subtilis; assay: Antibacterial activity against Bacillus subtilis MTCC 121 by agar dilution method; type: functional; how it was run: as §1
[10] = test system: Aspergillus niger; assay: Antifungal activity against Aspergillus niger MTCC 282; type: functional; how it was run: as §2
[11] = test system: Mycobacterium tuberculosis; assay: Antimycobacterial activity against Mycobacterium tuberculosis H37Rv ATCC 27294 assessed as inhibition of bacterial growth incubated for 28 days; type: functional; conditions: H37Rv ATCC 27294, 672 h
How it was run: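 Agar dilution in Middlebrook 7H11 with OADC, two-fold dilutions at final 50 to 0.78 μg mL–1. Inoculum from fresh 7H11 slants, adjusted to 1 mg mL–1 wet weight in 0.05% Tween 80 saline, diluted 10–2 to about 10^7 cfu mL–1; 5 μL spotted per tube. Incubated at 37 °C. MIC = lowest concentration giving complete growth inhibition, read at 28 days, in triplicate.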

| Structure (SMILES) | inhibition at 72 h, 50 ug/ml [1] [%] | MIC [2] [µg/mL] | MIC [3] [µg/mL] | MIC [4] [µg/mL] | logP [5] | MIC [6] [µg/mL] | MIC [7] [µg/mL] | MIC [8] [µg/mL] | MIC [9] [µg/mL] | MIC [10] [µg/mL] | MIC [11] [µg/mL] |
| --- | --- | --- | --- | --- | --- | --- | --- | --- | --- | --- | --- |
| COc1ccc(-n2cc(C3C4=C(CC(C)(C)CC4=O)Oc4ccc5ccccc5c43)nn2)cc1 (configuration not stated) | 21.2 | 3.12 (≈ 6.91 µM) | 6.25 (≈ 13.8 µM) | 6.25 (≈ 13.8 µM) | 4.53 | 12.5 (≈ 27.7 µM) | 6.25 (≈ 13.8 µM) | 6.25 (≈ 13.8 µM) | 6.25 (≈ 13.8 µM) | 3.12 (≈ 6.91 µM) | 6.25 (≈ 13.8 µM) |
| CC1(C)CC(=O)C2=C(C1)Oc1ccc3ccccc3c1C2c1cn(-c2ccc(O)cc2)nn1 (configuration not stated) | – | 12.5 (≈ 28.6 µM) | 6.25 (≈ 14.3 µM) | 6.25 (≈ 14.3 µM) | 4.26 | 3.12 (≈ 7.13 µM) | 3.12 (≈ 7.13 µM) | 6.25 (≈ 14.3 µM) | 6.25 (≈ 14.3 µM) | 12.5 (≈ 28.6 µM) | > 25 |
| O=C1CCCC2=C1C(c1cn(-c3ccc(Cl)cc3)nn1)c1c(ccc3ccccc13)O2 (configuration not stated) | 18.1 | 12.5 (≈ 29.2 µM) | 12.5 (≈ 29.2 µM) | 25 (≈ 58.4 µM) | 4.41 | 12.5 (≈ 29.2 µM) | > 100 | 12.5 (≈ 29.2 µM) | 50 (≈ 117 µM) | > 100 | 3.12 (≈ 7.3 µM) |
| CC1(C)CC(=O)C2=C(C1)Oc1ccc3ccccc3c1C2c1cn(-c2ccccc2Cl)nn1 (configuration not stated) | – | 3.12 (≈ 6.84 µM) | 12.5 (≈ 27.4 µM) | 6.25 (≈ 13.7 µM) | 5.21 | 3.12 (≈ 6.84 µM) | 3.12 (≈ 6.84 µM) | 3.12 (≈ 6.84 µM) | 6.25 (≈ 13.7 µM) | 3.12 (≈ 6.84 µM) | 25 (≈ 54.8 µM) |
| COc1ccccc1-n1cc(C2C3=C(CC(C)(C)CC3=O)Oc3ccc4ccccc4c32)nn1 (configuration not stated) | – | 50 (≈ 111 µM) | > 100 | > 100 | 4.53 | 25 (≈ 55.4 µM) | 25 (≈ 55.4 µM) | > 100 | > 100 | > 100 | 12.5 (≈ 27.7 µM) |
| O=Cc1cn(-c2ccccc2)nn1 | – | – | – | – | – | – | – | – | – | – | 25 (≈ 144 µM) |
| CC1(C)CC(=O)C2=C(C1)Oc1ccc3ccccc3c1C2c1cn(-c2cccc(C(F)(F)F)c2)nn1 (configuration not stated) | – | 12.5 (≈ 25.5 µM) | 25 (≈ 51.1 µM) | 25 (≈ 51.1 µM) | 5.57 | 100 (≈ 204 µM) | 100 (≈ 204 µM) | 25 (≈ 51.1 µM) | 50 (≈ 102 µM) | 12.5 (≈ 25.5 µM) | > 25 |
| O=Cc1cn(-c2ccccc2Cl)nn1 | – | – | – | – | – | – | – | – | – | – | 25 (≈ 120 µM) |
| NNC(=O)c1ccncc1 [ISONIAZID] | – | – | – | – | – | – | – | – | – | – | 0.72 (≈ 5.25 µM) |
| CC1(C)CC(=O)C2=C(C1)Oc1ccc3ccccc3c1C2c1cn(-c2ccc(Cl)cc2)nn1 (configuration not stated) | 18.1 | 12.5 (≈ 27.4 µM) | 12.5 (≈ 27.4 µM) | 12.5 (≈ 27.4 µM) | 5.21 | 12.5 (≈ 27.4 µM) | 12.5 (≈ 27.4 µM) | 12.5 (≈ 27.4 µM) | 12.5 (≈ 27.4 µM) | 12.5 (≈ 27.4 µM) | 3.12 (≈ 6.85 µM) |
| O=Cc1cn(-c2ccc(Cl)cc2)nn1 | – | – | – | – | – | – | – | – | – | – | 6.25 (≈ 30.1 µM) |
| O=C1CCCC2=C1C(c1cn(-c3ccc([N+](=O)[O-])cc3)nn1)c1c(ccc3ccccc13)O2 (configuration not stated) | – | > 100 | > 100 | 50 (≈ 114 µM) | – | 50 (≈ 114 µM) | > 100 | > 100 | > 100 | > 100 | > 25 |
| CO[C@H]1/C=C/O[C@@]2(C)Oc3c(C)c(O)c4c(O)c(c(/C=N/N5CCN(C)CC5)c(O)c4c3C2=O)NC(=O)/C(C)=C\C=C\[C@H](C)[C@H](O)[C@@H](C)[C@@H](O)[C@@H](C)[C@H](OC(C)=O)[C@@H]1C [RIFAMPIN] | – | – | – | – | – | – | – | – | – | – | 0.24 (≈ 0.292 µM) |
| COc1ccccc1-n1cc(C=O)nn1 | – | – | – | – | – | – | – | – | – | – | > 25 |
| COc1ccc(-n2cc(C3C4=C(CCCC4=O)Oc4ccc5ccccc5c43)nn2)cc1 (configuration not stated) | 22.2 | 3.12 (≈ 7.37 µM) | 6.25 (≈ 14.8 µM) | 6.25 (≈ 14.8 µM) | 3.73 | 3.12 (≈ 7.37 µM) | 3.12 (≈ 7.37 µM) | 3.12 (≈ 7.37 µM) | 12.5 (≈ 29.5 µM) | 3.12 (≈ 7.37 µM) | 6.25 (≈ 14.8 µM) |
| O=C1CCCC2=C1C(c1cn(-c3cccc(C(F)(F)F)c3)nn1)c1c(ccc3ccccc13)O2 (configuration not stated) | – | 25 (≈ 54.2 µM) | 12.5 (≈ 27.1 µM) | 6.5 (≈ 14.1 µM) | 4.77 | 12.5 (≈ 27.1 µM) | 50 (≈ 108 µM) | 6.25 (≈ 13.5 µM) | 12.5 (≈ 27.1 µM) | 50 (≈ 108 µM) | > 25 |
| O=C1CCCC2=C1C(c1cn(-c3ccccc3)nn1)c1c(ccc3ccccc13)O2 (configuration not stated) | – | 3.12 (≈ 7.93 µM) | 3.12 (≈ 7.93 µM) | 3.12 (≈ 7.93 µM) | 3.85 | 3.12 (≈ 7.93 µM) | 3.12 (≈ 7.93 µM) | 3.12 (≈ 7.93 µM) | 3.12 (≈ 7.93 µM) | 3.12 (≈ 7.93 µM) | 12.5 (≈ 31.8 µM) |
| NC(=O)c1cnccn1 [PYRAZINAMIDE] | – | – | – | – | – | – | – | – | – | – | 50.8 (≈ 412 µM) |
| O=C1CCCC2=C1C(c1cn(-c3ccccc3Cl)nn1)c1c(ccc3ccccc13)O2 (configuration not stated) | – | > 100 | 50 (≈ 117 µM) | 50 (≈ 117 µM) | 4.41 | 12.5 (≈ 29.2 µM) | > 100 | > 100 | > 100 | 12.5 (≈ 29.2 µM) | 25 (≈ 58.4 µM) |
| OC(Cn1cncn1)(Cn1cncn1)c1ccc(F)cc1F [FLUCONAZOLE] | – | – | – | – | – | – | ≤ 3.12 | – | – | ≤ 3.12 | – |
| O=Cc1cn(-c2ccc([N+](=O)[O-])cc2)nn1 | – | – | – | – | – | – | – | – | – | – | > 25 |
| COc1ccc(-n2cc(C=O)nn2)cc1 | – | – | – | – | – | – | – | – | – | – | 12.5 (≈ 61.5 µM) |
| O=Cc1cn(-c2cccc(C(F)(F)F)c2)nn1 | – | – | – | – | – | – | – | – | – | – | > 25 |
| CC1(C)CC(=O)C2=C(C1)Oc1ccc3ccccc3c1C2c1cn(-c2ccc([N+](=O)[O-])cc2)nn1 (configuration not stated) | – | 6.25 (≈ 13.4 µM) | 3.12 (≈ 6.69 µM) | 12.5 (≈ 26.8 µM) | – | 3.12 (≈ 6.69 µM) | 3.12 (≈ 6.69 µM) | 12.5 (≈ 26.8 µM) | 6.25 (≈ 13.4 µM) | 6.25 (≈ 13.4 µM) | > 25 |
| COc1ccccc1-n1cc(C2C3=C(CCCC3=O)Oc3ccc4ccccc4c32)nn1 (configuration not stated) | – | 25 (≈ 59 µM) | 6.25 (≈ 14.8 µM) | 6.25 (≈ 14.8 µM) | 3.73 | 12.5 (≈ 29.5 µM) | 6.25 (≈ 14.8 µM) | 6.25 (≈ 14.8 µM) | 12.5 (≈ 29.5 µM) | 12.5 (≈ 29.5 µM) | 25 (≈ 59 µM) |
| O=Cc1cn(-c2ccc(O)cc2)nn1 | – | – | – | – | – | – | – | – | – | – | > 25 |
| O=C1CCCC2=C1C(c1cn(-c3ccc(O)cc3)nn1)c1c(ccc3ccccc13)O2 (configuration not stated) | – | > 100 | > 100 | > 100 | 3.46 | > 100 | > 100 | > 100 | > 100 | > 100 | > 25 |
| CC[C@@H](CO)NCCN[C@@H](CC)CO [ETHAMBUTOL] | – | – | – | – | – | – | – | – | – | – | 7.64 (≈ 37.4 µM) |
| CC1(C)CC(=O)C2=C(C1)Oc1ccc3ccccc3c1C2c1cn(-c2ccccc2)nn1 (configuration not stated) | – | 12.5 (≈ 29.7 µM) | 6.25 (≈ 14.8 µM) | 25 (≈ 59.3 µM) | 4.65 | 12.5 (≈ 29.7 µM) | 25 (≈ 59.3 µM) | 6.25 (≈ 14.8 µM) | 25 (≈ 59.3 µM) | 6.25 (≈ 14.8 µM) | 12.5 (≈ 29.7 µM) |
| O=C(O)c1cn(C2CC2)c2cc(N3CCNCC3)c(F)cc2c1=O [CIPROFLOXACIN] | – | ≤ 6.25 | ≤ 6.25 | ≤ 6.25 | – | ≤ 6.25 | – | ≤ 6.25 | ≤ 6.25 | – | – |
